{"source": "ChEMBL document CHEMBL1124180", "about": "“Asymmetric synthesis and properties of the enantiomers of the antibacterial agent 7-(3-aminopyrrolidin-1-yl)-1-(2,4-difluorophenyl)-1,4-dihydro-6- fluoro-4-oxo-1,8-naphthyridine-3-carboxylic acid hydrochloride” (J Med Chem, 1988)", "key": {"Klebsiella pneumoniae": {"system": "Klebsiella pneumoniae", "experiment": "In vitro activity against Klebsiella pneumoniae (ATCC 8045).", "format": "functional", "how_it_was_run": "(§1)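 MIC determined by agar dilution on brain-heart infusion agar under aerobic conditions.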"}, "Streptococcus pyogenes [1]": {"system": "Streptococcus pyogenes", "experiment": "In vitro activity against Streptococcus pyogenes(930 CONST).", "format": "functional", "how_it_was_run": "as §1"}, "[2]": {"experiment": "Solubility in aqueous media Ringer's buffer,pH7.4", "format": "physicochemical", "details": "pH 7.4"}, "Escherichia coli [3]": {"system": "Escherichia coli", "experiment": "In vitro activity against Escherichia coli (H560)", "format": "functional", "how_it_was_run": "(§2)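 MIC for aerobic bacteria, measured on brain-heart infusion agar.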"}, "Streptococcus pyogenes [4]": {"system": "Streptococcus pyogenes", "experiment": "In vitro activity against Streptococcus pyogenes (EES61)", "format": "functional", "how_it_was_run": "as §1"}, "Streptococcus equinus": {"system": "Streptococcus equinus", "experiment": "In vitro activity against Streptococcus bovis (A5169).", "format": "functional", "how_it_was_run": "as §1"}, "[5]": {"experiment": "Solubility in aqueous media urine, pH 7.0", "format": "physicochemical", "details": "read-out: S"}, "[6]": {"experiment": "Solubility in aqueous media urine, pH 5.7", "format": "physicochemical", "details": "read-out: S"}, "Pseudomonas aeruginosa [7]": {"system": "Pseudomonas aeruginosa", "experiment": "In vitro activity against Pseudomonas aeruginosa (A5007).", "format": "functional", "how_it_was_run": "as §1"}, "Pseudomonas aeruginosa [8]": {"system": "Pseudomonas aeruginosa", "experiment": "In vitro activity against Pseudomonas aeruginosa (K799/WT).", "format": "functional", "how_it_was_run": "as §1"}, "Mus musculus [9]": {"system": "Mus musculus", "experiment": "In vivo activity against Escherichia coli Juhl(100X LD50), when administered po( each compound tested at 3 doses with 10 animals)", "format": "functional", "how_it_was_run": "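Mice were challenged intraperitoneally with the organism. The compound was given orally as a total dose split into equal portions at 1 and 5 h post-infection. Three doses were used, with 10 animals per dose.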"}, "[10]": {"experiment": "Solubility in aqueous media 0.15Nacetate, pH 6.1", "format": "physicochemical", "details": "0.15 N acetate, read-out: S"}, "Staphylococcus aureus [11]": {"system": "Staphylococcus aureus", "experiment": "In vitro activity against Staphylococcus aureus(CMX 686B)", "format": "functional", "how_it_was_run": "as §1"}, "Staphylococcus aureus [12]": {"system": "Staphylococcus aureus", "experiment": "In vitro activity against Staphylococcus aureus(ATCC 6538P)", "format": "functional", "how_it_was_run": "as §1"}, "Escherichia coli [13]": {"system": "Escherichia coli", "experiment": "In vitro activity against Escherichia coli (DC-2)", "format": "functional", "how_it_was_run": "as §2"}, "Staphylococcus aureus [14]": {"system": "Staphylococcus aureus", "experiment": "In vitro activity against Staphylococcus aureus (A5177)", "format": "functional", "how_it_was_run": "as §1"}, "Mus musculus [15]": {"system": "Mus musculus", "experiment": "In vivo activity against Pseudomonas aeruginosa A5007 (100X LD50), administered sc ( each compound tested at 3 doses with 10 animals)", "format": "functional", "how_it_was_run": "(§3)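 Mice were challenged intraperitoneally with the organism. The compound was given subcutaneously as a total dose split into equal portions at 1 and 5 h post-infection. Three doses were used, with 10 animals per dose.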"}, "[16]": {"experiment": "Solubility in aqueous media urine, pH 6.3", "format": "physicochemical", "details": "read-out: S"}, "Staphylococcus aureus [17]": {"system": "Staphylococcus aureus", "experiment": "In vitro activity against Staphylococcus aureus(CMX 503A)", "format": "functional", "how_it_was_run": "as §1"}, "Escherichia coli [18]": {"system": "Escherichia coli", "experiment": "In vitro activity against Escherichia coli Juhl", "format": "functional", "how_it_was_run": "as §2"}, "Streptococcus agalactiae": {"system": "Streptococcus agalactiae", "experiment": "In vitro activity against Streptococcus agalactiae (CMX 508).", "format": "functional", "how_it_was_run": "as §1"}, "Acinetobacter sp.": {"system": "Acinetobacter sp.", "experiment": "In vitro activity against Acinetobacter sp.(CMX 669).", "format": "functional", "how_it_was_run": "as §1"}, "Escherichia coli [19]": {"system": "Escherichia coli", "experiment": "In vitro activity against Escherichia coli (KNK437)", "format": "functional", "how_it_was_run": "as §2"}, "Burkholderia cepacia": {"system": "Burkholderia cepacia", "experiment": "In vitro activity against Pseudomonas cepacia (296I)", "format": "functional", "how_it_was_run": "as §1"}, "[20]": {"experiment": "Solubility in aqueous media 0.15 N phosphate, pH 5.6", "format": "physicochemical", "details": "read-out: S"}, "[21]": {"experiment": "Solubility in aqueous media urine, pH 5.1", "format": "physicochemical", "details": "read-out: S"}, "Pseudomonas aeruginosa [22]": {"system": "Pseudomonas aeruginosa", "experiment": "In vitro activity against Pseudomonas aeruginosa (BMH10)", "format": "functional", "how_it_was_run": "as §1"}, "Escherichia coli [23]": {"system": "Escherichia coli", "experiment": "In vitro activity against Escherichia coli (SS).", "format": "functional", "how_it_was_run": "as §2"}, "Enterococcus faecium": {"system": "Enterococcus faecium", "experiment": "In vitro activity against Enterococcus faecium (ATCC 8043).", "format": "functional", "how_it_was_run": "as §1"}, "Klebsiella aerogenes": {"system": "Klebsiella aerogenes", "experiment": "In vitro activity againsT Enterobacter aerogenes (ATCC 13048).", "format": "functional", "how_it_was_run": "as §1"}, "Staphylococcus aureus [24]": {"system": "Staphylococcus aureus", "experiment": "In vitro activity against Staphylococcus aureus(45 RAR2)", "format": "functional", "how_it_was_run": "as §1"}, "Mus musculus [25]": {"system": "Mus musculus", "experiment": "In vivo activity against Escherichia coli Juhl(100X LD50), when administered sc( each compound tested at 3 doses with 10 animals)", "format": "functional", "how_it_was_run": "as §3"}, "[26]": {"experiment": "Solubility in aqueous media 0.1 N chloride, pH 6.5", "format": "physicochemical", "details": "read-out: S"}, "[27]": {"experiment": "Solubility in aqueous media 0.15 N sulfate, pH 5.4", "format": "physicochemical", "details": "read-out: S"}, "Providencia stuartii": {"system": "Providencia stuartii", "experiment": "In vitro activity against Providencia stuartii (CMX 640)", "format": "functional", "how_it_was_run": "as §1"}, "Staphylococcus aureus [28]": {"system": "Staphylococcus aureus", "experiment": "In vitro activity against Staphylococcus aureus(45)", "format": "functional", "how_it_was_run": "as §1"}, "Micrococcus luteus [29]": {"system": "Micrococcus luteus", "experiment": "In vitro activity against Micrococcus luteus (ATCC 9341)", "format": "functional", "how_it_was_run": "as §1"}, "Micrococcus luteus [30]": {"system": "Micrococcus luteus", "experiment": "In vitro activity against Micrococcus luteus (ATCC 4698)", "format": "functional", "how_it_was_run": "as §1"}, "Streptococcus pyogenes [31]": {"system": "Streptococcus pyogenes", "experiment": "In vitro activity against Streptococcus pyogenes (2548 INDUC).", "format": "functional", "how_it_was_run": "as §1"}, "Staphylococcus aureus [32]": {"system": "Staphylococcus aureus", "experiment": "In vitro activity against Staphylococcus aureus(CMX 553)", "format": "functional", "how_it_was_run": "as §1"}, "Mus musculus [33]": {"system": "Mus musculus", "experiment": "In vivo activity against Pseudomonas aeruginosa A5007 (100X LD50), administered sc( each compound tested at 3 doses with 10 animals)", "format": "functional", "how_it_was_run": "as §3"}, "[34]": {"system": "Staphylococcus epidermidis", "experiment": "In vitro activity against Staphylococcus epidermidis (3519)", "format": "functional", "how_it_was_run": "as §1"}}, "data": [{"smiles": "Cl.NC1CCN(c2nc3c(cc2F)c(=O)c(C(=O)O)cn3-c2ccc(F)cc2F)C1", "note": "(configuration not stated)", "values": [{"measurement": "MIC", "setting": "Klebsiella pneumoniae", "value": 0.02, "unit": "µg/mL"}, {"measurement": "MIC", "setting": "Streptococcus pyogenes [1]", "value": 0.2, "unit": "µg/mL"}, {"measurement": "solubility", "setting": "[2]", "value": 8, "unit": "µg/mL"}, {"measurement": "MIC", "setting": "Escherichia coli [3]", "value": 0.02, "unit": "µg/mL"}, {"measurement": "MIC", "setting": "Streptococcus pyogenes [4]", "value": 0.2, "unit": "µg/mL"}, {"measurement": "MIC", "setting": "Streptococcus equinus", "value": 0.2, "unit": "µg/mL"}, {"measurement": "solubility", "setting": "[5]", "value": 12.2, "unit": "µg/mL"}, {"measurement": "solubility", "setting": "[6]", "value": 16.3, "unit": "µg/mL"}, {"measurement": "MIC", "setting": "Pseudomonas aeruginosa [7]", "value": 0.2, "unit": "µg/mL"}, {"measurement": "MIC", "setting": "Pseudomonas aeruginosa [8]", "value": 0.1, "unit": "µg/mL"}, {"measurement": "ED50", "setting": "Mus musculus [9]", "value": 1.2, "unit": "mg/kg"}, {"measurement": "solubility", "setting": "[10]", "value": 1.7, "unit": "µg/mL"}, {"measurement": "MIC", "setting": "Staphylococcus aureus [11]", "value": 0.05, "unit": "µg/mL"}, {"measurement": "MIC", "setting": "Staphylococcus aureus [12]", "value": 0.02, "unit": "µg/mL"}, {"measurement": "MIC", "setting": "Escherichia coli [13]", "value": 0.2, "unit": "µg/mL"}, {"measurement": "MIC", "setting": "Staphylococcus aureus [14]", "value": 0.05, "unit": "µg/mL"}, {"measurement": "ED50", "setting": "Mus musculus [15]", "value": 0.4, "unit": "mg/kg"}, {"measurement": "solubility", "setting": "[16]", "value": 12.7, "unit": "µg/mL"}, {"measurement": "MIC", "setting": "Staphylococcus aureus [17]", "value": 0.05, "unit": "µg/mL"}, {"measurement": "MIC", "setting": "Escherichia coli [18]", "value": 0.02, "unit": "µg/mL"}, {"measurement": "MIC", "setting": "Streptococcus agalactiae", "value": 0.39, "unit": "µg/mL"}, {"measurement": "MIC", "setting": "Acinetobacter sp.", "value": 0.05, "unit": "µg/mL"}, {"measurement": "MIC", "setting": "Escherichia coli [19]", "value": 0.02, "unit": "µg/mL"}, {"measurement": "MIC", "setting": "Burkholderia cepacia", "value": 6.2, "unit": "µg/mL"}, {"measurement": "solubility", "setting": "[20]", "value": 1.8, "unit": "µg/mL"}, {"measurement": "solubility", "setting": "[21]", "value": 23.5, "unit": "µg/mL"}, {"measurement": "MIC", "setting": "Pseudomonas aeruginosa [22]", "value": 0.1, "unit": "µg/mL"}, {"measurement": "MIC", "setting": "Escherichia coli [23]", "value": 0.01, "unit": "µg/mL"}, {"measurement": "MIC", "setting": "Enterococcus faecium", "value": 0.2, "unit": "µg/mL"}, {"measurement": "MIC", "setting": "Klebsiella aerogenes", "value": 0.1, "unit": "µg/mL"}, {"measurement": "MIC", "setting": "Staphylococcus aureus [24]", "value": 0.1, "unit": "µg/mL"}, {"measurement": "ED50", "setting": "Mus musculus [25]", "value": 0.2, "unit": "mg/kg"}, {"measurement": "solubility", "setting": "[26]", "value": 1.2, "unit": "µg/mL"}, {"measurement": "solubility", "setting": "[27]", "value": 6.5, "unit": "µg/mL"}, {"measurement": "MIC", "setting": "Providencia stuartii", "value": 1.56, "unit": "µg/mL"}, {"measurement": "MIC", "setting": "Staphylococcus aureus [28]", "value": 0.1, "unit": "µg/mL"}, {"measurement": "MIC", "setting": "Micrococcus luteus [29]", "value": 1.56, "unit": "µg/mL"}, {"measurement": "MIC", "setting": "Micrococcus luteus [30]", "value": 0.78, "unit": "µg/mL"}, {"measurement": "MIC", "setting": "Streptococcus pyogenes [31]", "value": 0.2, "unit": "µg/mL"}, {"measurement": "MIC", "setting": "Staphylococcus aureus [32]", "value": 0.05, "unit": "µg/mL"}, {"measurement": "ED50", "setting": "Mus musculus [33]", "value": "> 25", "unit": "mg/kg"}, {"measurement": "MIC", "setting": "[34]", "value": 0.05, "unit": "µg/mL"}]}]}
